Tests used:
Integrin alpha-V/beta-5 [1] = molecular target: T1, Integrin alpha-V/beta-5 (Homo sapiens, UniProt P06756+P18084); experiment: Binding affinity to integrin alphaVbeta5 receptor in human A498 cells; type: cell-based
Integrin alpha-V/beta-3 [2] = molecular target: T2, Integrin alpha-V/beta-3 (Homo sapiens, UniProt P05106+P06756); experiment: Binding affinity to integrin alphaVbeta3 receptor in human A498 cells; type: cell-based
Integrin alpha-V/beta-5 [3] = molecular target: T1, Integrin alpha-V/beta-5; experiment: Binding affinity to integrin alphaVbeta5 receptor in human A2780 cells; type: cell-based
Integrin alpha-V [4] = molecular target: T3, Integrin alpha-V (Homo sapiens, UniProt P06756); experiment: Binding affinity to integrin alphaV receptor in human PC3 cells; type: cell-based; conditions: PC-3
T3 sequence (P06756 31-889 limits assumed): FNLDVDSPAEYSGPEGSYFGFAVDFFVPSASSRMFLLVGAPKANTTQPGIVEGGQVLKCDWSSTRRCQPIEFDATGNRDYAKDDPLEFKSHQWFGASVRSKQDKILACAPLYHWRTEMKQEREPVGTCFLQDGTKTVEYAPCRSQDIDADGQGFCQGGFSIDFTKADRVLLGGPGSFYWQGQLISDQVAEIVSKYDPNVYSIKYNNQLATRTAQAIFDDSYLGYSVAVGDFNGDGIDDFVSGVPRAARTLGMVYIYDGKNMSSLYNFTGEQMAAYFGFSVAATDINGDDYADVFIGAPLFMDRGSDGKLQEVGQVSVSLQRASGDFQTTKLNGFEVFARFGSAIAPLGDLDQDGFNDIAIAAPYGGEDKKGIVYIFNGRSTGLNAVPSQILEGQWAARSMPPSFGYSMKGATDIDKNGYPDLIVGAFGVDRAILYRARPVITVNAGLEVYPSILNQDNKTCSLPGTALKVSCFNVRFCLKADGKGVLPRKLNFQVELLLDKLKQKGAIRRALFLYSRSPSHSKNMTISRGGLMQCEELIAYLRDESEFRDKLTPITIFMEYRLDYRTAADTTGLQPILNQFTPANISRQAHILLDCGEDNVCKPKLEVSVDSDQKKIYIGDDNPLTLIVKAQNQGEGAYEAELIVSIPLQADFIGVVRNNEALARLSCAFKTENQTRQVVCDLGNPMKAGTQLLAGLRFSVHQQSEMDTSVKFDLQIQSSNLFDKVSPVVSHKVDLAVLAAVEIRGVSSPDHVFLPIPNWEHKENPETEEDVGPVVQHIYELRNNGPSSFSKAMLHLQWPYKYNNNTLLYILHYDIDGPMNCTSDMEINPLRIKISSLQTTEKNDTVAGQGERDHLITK
T3 sequence (P06756 891-1048 limits assumed): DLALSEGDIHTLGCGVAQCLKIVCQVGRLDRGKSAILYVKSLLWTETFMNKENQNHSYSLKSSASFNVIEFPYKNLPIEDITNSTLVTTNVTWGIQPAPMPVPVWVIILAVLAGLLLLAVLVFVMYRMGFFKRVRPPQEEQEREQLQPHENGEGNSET
In short: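 Tumor cells in serum-free medium with 1% BSA were plated for 1 h on wells precoated with 5 µg/ml human vitronectin and blocked with 1% BSA. Compounds were tested at 0.1–100 µM. Adherent cells were fixed with 4% paraformaldehyde, stained with 1% toluidine blue, solubilized in 1% SDS and read by absorbance. IC50 ± SD from curve fitting.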

PC-3 = experiment: Cytotoxicity against human PC3 cells after 72 hrs by sulforhodamine B assay; type: functional, cell-based; conditions: PC-3, 72 h
In short: (§1)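 Tumor cells were seeded in 96-well plates and exposed the next day to a range of drug concentrations for 72 h. Surviving cells were quantified by sulforhodamine B staining, and IC50 ± SD was derived by curve fitting.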

A498 [5] = experiment: Cytotoxicity against human A498 cells after 72 hrs by sulforhodamine B assay; type: functional, cell-based; conditions: A498, 72 h; in short: as §1
A2780 [6] = experiment: Cytotoxicity against human A2780 cells after 72 hrs by sulforhodamine B assay; type: functional, cell-based; conditions: A2780, 72 h; in short: as §1
Integrin alpha-V/beta-3 [7] = molecular target: T2, Integrin alpha-V/beta-3; experiment: Displacement of [125I]echistatin from integrin alphaVbeta3 receptor after 3 hrs by gamma counting; type: protein-complex assay
Target sequence in this assay (P05106 27-788 limits assumed): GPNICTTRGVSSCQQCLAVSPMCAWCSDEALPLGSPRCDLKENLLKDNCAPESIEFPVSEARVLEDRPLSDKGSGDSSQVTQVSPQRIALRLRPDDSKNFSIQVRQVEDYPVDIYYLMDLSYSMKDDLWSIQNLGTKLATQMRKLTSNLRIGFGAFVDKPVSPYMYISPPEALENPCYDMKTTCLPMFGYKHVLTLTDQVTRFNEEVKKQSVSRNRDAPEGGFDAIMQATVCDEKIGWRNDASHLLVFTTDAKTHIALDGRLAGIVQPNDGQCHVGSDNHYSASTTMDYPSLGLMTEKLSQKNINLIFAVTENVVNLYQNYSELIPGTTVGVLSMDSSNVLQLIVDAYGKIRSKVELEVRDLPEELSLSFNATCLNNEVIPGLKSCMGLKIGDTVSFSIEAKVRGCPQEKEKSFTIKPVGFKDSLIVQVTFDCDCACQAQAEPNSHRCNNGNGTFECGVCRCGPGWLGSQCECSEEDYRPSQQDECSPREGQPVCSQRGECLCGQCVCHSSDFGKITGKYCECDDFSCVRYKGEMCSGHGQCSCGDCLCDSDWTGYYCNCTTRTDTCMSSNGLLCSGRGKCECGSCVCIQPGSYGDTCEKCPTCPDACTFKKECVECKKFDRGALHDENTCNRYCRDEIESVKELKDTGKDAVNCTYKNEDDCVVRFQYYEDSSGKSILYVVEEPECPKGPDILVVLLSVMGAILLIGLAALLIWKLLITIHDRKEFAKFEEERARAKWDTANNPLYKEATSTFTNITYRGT
Target sequence in this assay (P06756 31-889 limits assumed): as the sequence (P06756 31-889 limits assumed) above
Target sequence in this assay (P06756 891-1048 limits assumed): as the sequence (P06756 891-1048 limits assumed) above

Integrin alpha-V/beta-5 [8] = molecular target: T1, Integrin alpha-V/beta-5; experiment: Displacement of [125I]echistatin from integrin alphaVbeta5 receptor after 3 hrs by gamma counting; type: protein-complex assay
Target sequence in this assay (P06756 31-889 limits assumed): as the sequence (P06756 31-889 limits assumed) above
Target sequence in this assay (P06756 891-1048 limits assumed): as the sequence (P06756 891-1048 limits assumed) above
Target sequence in this assay (P18084 24-799 limits assumed): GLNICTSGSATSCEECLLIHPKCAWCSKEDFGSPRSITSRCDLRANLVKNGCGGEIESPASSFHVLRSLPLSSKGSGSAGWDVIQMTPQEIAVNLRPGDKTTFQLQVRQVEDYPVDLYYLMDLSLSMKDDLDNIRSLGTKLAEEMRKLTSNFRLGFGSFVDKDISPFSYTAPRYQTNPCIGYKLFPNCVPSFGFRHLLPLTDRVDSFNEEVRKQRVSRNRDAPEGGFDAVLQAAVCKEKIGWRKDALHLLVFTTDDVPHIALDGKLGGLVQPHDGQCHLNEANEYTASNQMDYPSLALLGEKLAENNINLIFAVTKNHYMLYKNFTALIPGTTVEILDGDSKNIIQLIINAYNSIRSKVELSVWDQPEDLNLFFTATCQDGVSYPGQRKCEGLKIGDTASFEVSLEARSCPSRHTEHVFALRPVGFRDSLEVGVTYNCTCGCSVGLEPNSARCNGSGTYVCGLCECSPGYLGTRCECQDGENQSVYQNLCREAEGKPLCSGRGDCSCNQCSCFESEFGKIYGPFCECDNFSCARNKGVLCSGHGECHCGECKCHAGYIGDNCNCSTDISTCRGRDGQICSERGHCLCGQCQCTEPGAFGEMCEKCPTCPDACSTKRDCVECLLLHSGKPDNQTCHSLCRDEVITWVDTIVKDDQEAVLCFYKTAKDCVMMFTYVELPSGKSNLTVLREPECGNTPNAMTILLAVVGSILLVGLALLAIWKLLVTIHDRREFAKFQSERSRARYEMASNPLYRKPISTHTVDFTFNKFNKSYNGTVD

Integrin alpha-V/beta-5 [9] = molecular target: T1, Integrin alpha-V/beta-5; experiment: Inhibition of integrin alphaVbeta5 receptor-mediated adhesion of human A2780 cells to vitronectin after 1 hr by toluidine blue staining; type: cell-based
In short: (§2)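 Wells were coated 2 h at room temperature with human vitronectin and blocked 1 h with 1% BSA. Tumor cells in serum-free medium with 1% BSA were plated with compounds at 0.1 to 100 and incubated 1 h. Cells were washed with PBS, fixed 10 min in 4% paraformaldehyde and stained 10 min with 1% toluidine blue.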
Target sequence in this assay (P06756 31-889 limits assumed): as the sequence (P06756 31-889 limits assumed) above
Target sequence in this assay (P06756 891-1048 limits assumed): as the sequence (P06756 891-1048 limits assumed) above
Target sequence in this assay (P18084 24-799 limits assumed): as the sequence (P18084 24-799 limits assumed) above

[10] = Chemical stability assessed as half life at 100 uM at pH 7.4 by HPLC analysis; type: physicochemical; conditions: buffer
In short: (§3)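 Compounds were dissolved in DMSO and diluted to 100 (final, 1% DMSO) in phosphate buffer for pH 7.4 or acetate buffer for pH 5.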

[11] = Chemical stability assessed as half life at 100 uM at pH 5 by HPLC analysis; type: physicochemical; conditions: buffer; in short: as §3
Integrin alpha-V/beta-5 [12] = molecular target: T1, Integrin alpha-V/beta-5; experiment: Inhibition of integrin alphaVbeta5 receptor-mediated adhesion of human A498 cells to vitronectin after 1 hr by toluidine blue staining; type: cell-based; in short: as §2
Target sequence in this assay (P06756 31-889 limits assumed): as the sequence (P06756 31-889 limits assumed) above
Target sequence in this assay (P06756 891-1048 limits assumed): as the sequence (P06756 891-1048 limits assumed) above
Target sequence in this assay (P18084 24-799 limits assumed): as the sequence (P18084 24-799 limits assumed) above

Integrin alpha-V/beta-3 [13] = molecular target: T2, Integrin alpha-V/beta-3; experiment: Inhibition of integrin alphaVbeta3 receptor-mediated adhesion of human A498 cells to vitronectin after 1 hr by toluidine blue staining; type: cell-based; in short: as §2
Target sequence in this assay (P05106 27-788 limits assumed): as the sequence (P05106 27-788 limits assumed) above
Target sequence in this assay (P06756 31-889 limits assumed): as the sequence (P06756 31-889 limits assumed) above
Target sequence in this assay (P06756 891-1048 limits assumed): as the sequence (P06756 891-1048 limits assumed) above

A498 [14] = experiment: Cellular uptake in human A498 cells at IC50 after 48 hrs by HPLC-FL analysis; type: ADME, cell-based; conditions: a498, 48 h
In short: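 A-498 cells (6.2×10^5 per dish) were treated 24 h after seeding and sampled at 5, 24, 48 and 72 h. Cells were PBS-washed, scraped and pelleted, then lysed by five freeze-thaw cycles. Lysates were extracted with methanol/acetonitrile (1:1) and analyzed by isocratic HPLC with fluorescence detection. Lysate protein was measured by Bradford assay.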

Mus musculus [15] = experiment: AUC (0 to infinity) in nude mouse xenografted with human A2780 cells at 48 mg/kg, ip administered as single dose every fourth day for four times; type: ADME, organism-based; set-up: time infinity, dose 48 mg/kg, route intraperitoneal; conditions: in vivo
Mus musculus [16] = experiment: AUC (0 to infinity) in nude mouse xenografted with human A2780 cells at 48 mg/kg, sc QD for 5 days; type: ADME, organism-based; set-up: time infinity, dose 48 mg/kg, route subcutaneous; conditions: in vivo, 120 h
Integrin alpha-V [17] = molecular target: T3, Integrin alpha-V; experiment: Inhibition of integrin alphaV receptor-mediated adhesion of human PC3 cells to vitronectin after 1 hr by toluidine blue staining; type: cell-based; conditions: pc-3; in short: as §2
A498 [18] = experiment: Cellular uptake in human A498 cells at 0.064 uM after 5 hrs by HPLC-FL analysis; type: ADME, cell-based; conditions: a498, 5 h
In short: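 A-498 cells (6.2 × 10⁵) were seeded in dishes and dosed 24 h later, then sampled at 5, 24, 48 and 72 h. Cells were PBS-washed, scraped, pelleted, lysed by five freeze–thaw cycles, and extracted with methanol/acetonitrile (1:1). Culture medium was extracted the same way. Analysis was by isocratic HPLC-FL (30% CH₃CN / 70% 0.1 M AcOH with 0.1% TEA, pH about 3.5), and lysate protein was measured by Bradford assay.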

A2780 [19] = experiment: Antitumor activity against human A2780 cells xenografted in nude mouse assessed as tumor volume inhibition at 16.3 mg/kg, sc QD for 5 days; type: functional, organism-based; set-up: dose 16.3 mg/kg
In short: (§4)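 Nude mice bearing A2780 human ovarian carcinoma xenografts were dosed from day 2 after tumor injection, either ip every fourth day ×4 or sc daily ×5, at 10 mL/kg. Tumor volume was calculated from the shortest and longest diameters on day 16 or 17. TVI% is relative to vehicle-treated controls (mean ± SE, Mann–Whitney). Body weight was monitored for toxicity.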

A2780 [20] = experiment: Antitumor activity against human A2780 cells xenografted in nude mouse assessed as tumor volume inhibition at 0.42 mg/kg, sc QD for 5 days measured after 17 days of tumor implantation relative to control; type: functional; conditions: route subcutaneous; in short: as §4
Mus musculus [21] = experiment: AUC (0 to infinity) in nude mouse xenografted with human A2780 cells at 0.42 mg/kg, sc QD for 5 days; type: ADME, organism-based; set-up: time infinity, dose 0.42 mg/kg, route subcutaneous; conditions: in vivo, 120 h
A2780 [22] = experiment: Antitumor activity against human A2780 cells xenografted in nude mouse assessed as tumor volume inhibition at 48 mg/kg, ip administered as single dose every fourth day for four times measured after 16 days of tumor implantation relative to control; type: functional; conditions: 384 h, route intraperitoneal; in short: as §4
A2780 [23] = experiment: Antitumor activity against human A2780 cells xenografted in nude mouse assessed as tumor volume inhibition at 48 mg/kg, sc QD for 5 days measured after 17 days of tumor implantation relative to control; type: functional; conditions: route subcutaneous; in short: as §4
Mus musculus [24] = experiment: Metabolic stability in nude mouse xenografted with human A2780 cells assessed as release of free namitecan in blood at 48 mg/kg, ip administered as single dose every fourth day for four times; type: ADME, organism-based; set-up: dose 48 mg/kg, route intraperitoneal; conditions: in vivo
Mus musculus [25] = experiment: Metabolic stability in nude mouse xenografted with human A2780 cells assessed as release of free namitecan in blood at 48 mg/kg, sc QD for 5 days; type: ADME, organism-based; set-up: dose 48 mg/kg, route subcutaneous; conditions: in vivo, 120 h

| Compound | IC50 (PC-3) | IC50 (A498 [5]) | IC50 (A2780 [6]) | IC50 (Integrin alpha-V/beta-3 [7]; read-out: IC50) | IC50 (Integrin alpha-V/beta-5 [8]) | IC50 (Integrin alpha-V/beta-5 [9]) | IC50 (Integrin alpha-V/beta-5 [12]) | IC50 (Integrin alpha-V/beta-3 [13]) | also measured |
| --- | --- | --- | --- | --- | --- | --- | --- | --- | --- |
| N=C(N)NCCC[C@@H]1NC(=O)[C@H](CCCC(=O)O)NC(=O)[C@@H](Cc2ccccc2)NC(=O)[C@H](CC(=O)O)NC(=O)CNC1=O | > 1000 µM | > 1000 µM | > 1000 µM | – | – | – | – | – | Activity (Integrin alpha-V/beta-5 [1]): Dose-dependent effect; Activity (Integrin alpha-V/beta-3 [2]): Dose-dependent effect; Activity (Integrin alpha-V/beta-5 [3]): Dose-dependent effect; Activity (Integrin alpha-V [4]): Dose-dependent effect |
| CC[C@@]1(O)C(=O)OCc2c1cc1n(c2=O)Cc2c-1nc1ccccc1c2CC/C=N/NC(=O)COCCOCCOCC(=O)NCc1ccc(C[C@@H]2NC(=O)[C@@H](Cc3ccccc3)NC(=O)[C@H](CC(=O)O)NC(=O)CNC(=O)[C@H](CCCNC(=N)N)NC2=O)cc1 | 0.42 µM | – | 0.017 µM | 0.00601 µM | 0.0229 µM | 12.9 µM | – | – | half-life at 100 µM [10]: 5.8 h; half-life at 100 µM [11]: < 0.0333 h |
| CC[C@@]1(O)C(=O)OCc2c1cc1n(c2=O)Cc2c-1nc1ccccc1c2C=O | 0.13 µM | – | 0.003 µM | – | – | – | – | – | – |
| N=C(N)NCCC[C@@H]1NC(=O)[C@H](c2ccc(CNC(=O)COCCOCCOCC(=O)NN)cc2)NC(=O)[C@@H](Cc2ccccc2)NC(=O)[C@H](CC(=O)O)NC(=O)CNC1=O | > 1000 µM | – | > 1000 µM | 0.0038 µM | 0.00065 µM | 11.8 µM | – | – | – |
| CC[C@@]1(O)C(=O)OCc2c1cc1n(c2=O)Cc2c-1nc1ccccc1c2CCC=O | 0.12 µM | – | 0.015 µM | – | – | – | – | – | – |
| N=C(N)NCCC[C@@H]1NC(=O)[C@H](c2ccc(CNC(=O)CCC(=O)O)cc2)NC(=O)[C@@H](Cc2ccccc2)NC(=O)[C@H](CC(=O)O)NC(=O)CNC1=O | > 1000 µM | > 1000 µM | > 1000 µM | 0.0376 µM | 0.0051 µM | 9.5 µM | 34 µM | 34 µM | Activity (Integrin alpha-V/beta-5 [1]): Dose-dependent effect; Activity (Integrin alpha-V/beta-3 [2]): Dose-dependent effect; Activity (Integrin alpha-V/beta-5 [3]): Dose-dependent effect; Activity (Integrin alpha-V [4]): Dose-dependent effect |
| CC[C@@]1(O)C(=O)OCc2c1cc1n(c2=O)Cc2c-1nc1ccccc1c2/C=N\OCCNC(=O)CCC[C@@H]1NC(=O)[C@@H](Cc2ccccc2)NC(=O)[C@H](CC(=O)O)NC(=O)CNC(=O)[C@H](CCCNC(=N)N)NC1=O | 15 µM | 3.2 µM | 0.4 µM | – | – | 3.1 µM | 3.7 µM | 3.7 µM | Drug uptake (A498 [14]): Active; AUC (Mus musculus [15]): 82 µg/h/mL; AUC (Mus musculus [16]): 82 µg/h/mL |
| CC[C@@]1(O)C(=O)OCc2c1cc1n(c2=O)Cc2c-1nc1ccccc1c2/C=N\OCCN | 0.36 µM | 0.064 µM | 0.0049 µM | – | – | – | – | – | IC50 (Integrin alpha-V/beta-3 [7]): Not Active; IC50 (Integrin alpha-V [17]): Not Active; Drug uptake (A498 [18]): Active; inhibition (A2780 [19]): Toxic; inhibition in vivo at 0.42 mg/kg (A2780 [20]): 43%; AUC (Mus musculus [21]): 2 µg/h/mL |
| CC[C@@]1(O)C(=O)OCc2c1cc1n(c2=O)Cc2c-1nc1ccccc1c2/C=N/OCCNC(=O)COCCOCCOCC(=O)NCc1ccc(C[C@@H]2NC(=O)[C@@H](Cc3ccccc3)NC(=O)[C@H](CC(=O)O)NC(=O)CNC(=O)[C@H](CCCN=C(N)N)NC2=O)cc1 | 27 µM | 0.74 µM | 0.18 µM | 0.0125 µM | 0.0065 µM | 1.8 µM | 3.1 µM | 3.1 µM | Drug uptake (A498 [14]): Active; inhibition in vivo at 48 mg/kg (A2780 [22]): 43%; inhibition in vivo at 48 mg/kg (A2780 [23]): 37%; Activity (Mus musculus [24]): 2.5%; Activity (Mus musculus [25]): 2.5% |
| N=C(N)NCCC[C@@H]1NC(=O)[C@H](c2ccc(CNC(=O)COCCOCCOCC(=O)O)cc2)NC(=O)[C@@H](Cc2ccccc2)NC(=O)[C@H](CC(=O)O)NC(=O)CNC1=O | > 1000 µM | > 1000 µM | > 1000 µM | 0.004 µM | 0.00035 µM | 12.3 µM | 10.7 µM | 10.7 µM | Activity (Integrin alpha-V/beta-5 [1]): Dose-dependent effect; Activity (Integrin alpha-V/beta-3 [2]): Dose-dependent effect; Activity (Integrin alpha-V/beta-5 [3]): Dose-dependent effect; Activity (Integrin alpha-V [4]): Dose-dependent effect |
| CC[C@@]1(O)C(=O)OCc2c1cc1n(c2=O)Cc2c-1nc1ccccc1c2/C=N/NC(=O)COCCOCCOCC(=O)NCc1ccc(C[C@@H]2NC(=O)[C@@H](Cc3ccccc3)NC(=O)[C@H](CC(=O)O)NC(=O)CNC(=O)[C@H](CCCNC(=N)N)NC2=O)cc1 | 0.22 µM | – | 0.09 µM | 0.0117 µM | 0.0599 µM | 6.7 µM | – | – | half-life at 100 µM [10]: 6 h; half-life at 100 µM [11]: 25 h |
| CC[C@@]1(O)C(=O)OCc2c1cc1n(c2=O)Cc2c-1nc1ccccc1c2/C=N/OCCNC(=O)CCC(=O)NCc1ccc(C[C@@H]2NC(=O)[C@@H](Cc3ccccc3)NC(=O)[C@H](CC(=O)O)NC(=O)CNC(=O)[C@H](CCCNC(=N)N)NC2=O)cc1 | 4.7 µM | 4.3 µM | 0.16 µM | 0.00727 µM | 0.00839 µM | – | 5.4 µM | 5.4 µM | – |

— ChEMBL document CHEMBL1157688, “Novel tumor-targeted RGD peptide-camptothecin conjugates: synthesis and biological evaluation” (Bioorg Med Chem, 2010)
